Source: PubChem BioAssay
An excerpt weighted towards active compounds, which were near 3.9% of everything screened.
TAAR1 ag: human TAAR1 agonists, primary screen, Fluo-8 calcium fluorescence, CHO RD-HGA16 cells; hit rate 0.99% among 360,000; Trace amine-associated receptor 1 (Homo sapiens), Q96RJ0; activation, % at 3 µM; vehicle wells 0%, saturating PEA agonist 100%;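 active = activation above the mean activation of all test compounds in the run plus 3 SD, cut at about 38% in these data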
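System: CHO-derived RD-HGA16 cells with stable Gα16 and human TAAR1. Times: 17-24 h plating, Fluo-8 75 min 37 °C, 30 min RT. Measured by: calcium-sensitive Fluo-8 signal, excitation 470-495, emission 515-575 nm. Read-out basis: % activation relative to PEA EC100 response. Control set: DMSO and PEA EC100. Repeats: no replicates (n 1).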
OX1R antag-1: antagonists of human orexin 1 receptor (OX1R); OX1R-expressing cells, FRET antagonist read-out; inhibition, % at 6.6 µM; hit rate 1.8% among 330,000; AID 485270, 2010; in the data active = inhibition mostly above about 38%, no sharp cut-off; inactive = mostly below about 40%;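 note: 0% = agonist challenge alone and 100% = reference antagonist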
Target sequence (O43613 whole entry, looked up): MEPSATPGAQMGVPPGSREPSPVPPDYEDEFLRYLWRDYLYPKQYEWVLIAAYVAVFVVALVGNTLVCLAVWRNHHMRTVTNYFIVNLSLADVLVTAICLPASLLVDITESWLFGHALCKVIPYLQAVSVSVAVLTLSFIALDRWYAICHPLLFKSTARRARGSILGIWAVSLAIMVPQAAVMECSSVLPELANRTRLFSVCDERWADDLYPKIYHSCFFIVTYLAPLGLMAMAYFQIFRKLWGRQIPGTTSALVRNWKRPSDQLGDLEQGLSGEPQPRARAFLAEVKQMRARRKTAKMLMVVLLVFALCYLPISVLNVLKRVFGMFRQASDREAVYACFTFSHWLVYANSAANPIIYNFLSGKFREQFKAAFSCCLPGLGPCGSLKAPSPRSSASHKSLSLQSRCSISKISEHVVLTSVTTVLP
CHO parental Ca: ATP-evoked calcium signal inhibitors, parental CHO, primary screen, counter-screen for OX1R antagonist project, cell-based, fluorescence, Fluo-8 calcium dye; hit rate 0.63% among 330,000; parental CHO-K1, ATP-induced calcium, Fluo-8 fluorescence; inhibition, % at 5.6 µM;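 active = inhibition above that plate's mean sample inhibition plus 3 SD, cut at about 26% in these data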;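 note: 0% = ATP-challenged DMSO wells and 100% = DMSO wells without ATP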
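Test system: untransfected parental CHO cell line. Compound: one dose, 5.6 µM nominal. Detection: intracellular calcium via Fluo-8 no-wash fluorescent dye. Measure: % inhibition. Benchmarks: ATP-challenged DMSO wells low, unchallenged DMSO wells high.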
TAAR1 antagonist: human TAAR1 antagonists, primary screen, Fluo-8 calcium fluorescence, CHO RD-HGA16 cells | Trace amine-associated receptor 1 (Homo sapiens), Q96RJ0 | antagonist | inhibition, % at 3 µM | hit rate 1.5% among 360,000 | AID 624466, 2012;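 active = inhibition above a per-plate cutoff, the mean inhibition of test compounds on that plate plus 3 SD, cut at about 49% in these data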;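 note: 0% = DMSO plus EC80 beta-PEA response and 100% = DMSO alone without agonist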
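test system = CHO RD-HGA16 cells bearing hTAAR1 | replication = singlicate | controls = DMSO-only wells and EC80 β-PEA-stimulated wells | reagent = EC80 β-phenethylamine stimulus | read-out basis = percent inhibition of PEA-evoked calcium signal, max/basal emission ratio | schedule = seeding 17-24 h prior, 75-min 37 °C, 30-min RT dye loading | signal = kinetic Fluo-8 calcium fluorescence measurement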
OX1R antag-2: OX1R (HCRTR1) antagonists, primary screen, fluorescence, CHO/OX1R cells, Fluo-8 calcium, orexin A; Orexin/Hypocretin receptor type 1 (Homo sapiens), O43613; Fluo-8 calcium fluorescence; inhibition, % at 5 µM; hit rate 0.43% among 330,000; AID 434989, 2010;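 active = inhibition above its plate's threshold, mean inhibition of all tested compounds on the plate plus 3 SD, cut at about 37% in these data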;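 note: 0% = orexin A challenge wells and 100% = SB-334867-A antagonist wells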
OX1R HTRF confirm: OX1R (HCRTR1) antagonists, confirmation, cell-based, HTRF; shares compounds with OX1R antag-1; OX1R-expressing cells, HTRF antagonist assay; inhibition, % at 6.6 µM; hit rate 49% among 1,800; AID 492964, 2010; in the data active = inhibition above about 55%;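 note: CHO cells expressing OX1R stimulated with orexin A at about EC80; 0% = agonist challenge alone and 100% = reference antagonist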
CHO-K1 HTRF cnt: signal inhibition in parental CHO-K1 cells, counter-screen for OX1R antagonist project, cell-based, HTRF. shares compounds with OX1R antag-1. HTRF counterscreen. inhibition, % at 6.6 µM. hit rate 48% among 1,800. AID 493232, 2011; in the data active = inhibition above about 17%;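 note: 0% = agonist challenge with vehicle and 100% = vehicle alone without agonist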
* hit, by the source's call; . = not tested or not shown.

SMILES | TAAR1 ag | OX1R antag-1 | CHO parental Ca | TAAR1 antagonist | OX1R antag-2 | OX1R HTRF confirm | CHO-K1 HTRF cnt
O=C(Nc1ccc(Oc2ccc3ccccc3c2)cc1)c1ccco1 | 1 | 32 | 27 | 27 | 3 | . | .
CCCN(CC(=O)Nc1ccccc1C)C(=O)/C=C/c1ccc(S(=O)(=O)N2CCCCCC2)cc1 | 1 | 22 | -11 | -1 | -18 | . | .
NC(=O)c1ccc(SCC(=O)NC2CCCCC2)c([N+](=O)[O-])c1 | 1 | 77* | -1 | -16 | -10 | 29 | 35*
COC(=O)N/N=C/c1ccc([N+](=O)[O-])s1 | 1 | 106* | 4 | -11 | 10 | 44 | 85*
CCOC(=O)c1nn(-c2ccc(F)cc2)c(=O)c2c(N)scc12 | 2 | 93 | -17 | 5 | -4 | . | .
Cn1c(=O)c(=O)n(C)c2cc([N+](=O)[O-])c([N+](=O)[O-])cc21 | 7 | 115* | -6 | -35 | 0 | 43 | 63*
Cn1c(CSc2nc3ccccc3s2)n[nH]c1=S | 10 | 31 | 6 | -1 | -10 | . | .
COc1cccc(-c2cc(NC(C)=O)c3ncc(-c4ccc(OC)c(OC)c4)n3c2)c1 | 3 | . | . | 26 | . | . | .
O=C(CCNS(=O)(=O)c1cccc2nsnc12)NCc1ccco1 | 5 | 122* | 0 | 5 | -41 | 35 | 39*
CC(Cl)C(=O)Nc1cc(C(F)(F)F)ccc1N1CCOCC1 (stereo not given) | -1 | 94* | 0 | -13 | -22 | 16 | -4
CC(=O)c1ccc(N=Nc2c(C)[nH][nH]c2=O)cc1 | 4 | 43 | -29 | -5 | -11 | . | .
COC(=O)CC#C[C@H](C)[C@@H](NS(C)(=O)=O)C1CCCCC1 | 0 | . | . | -3 | . | . | .
OCCNc1nc(-c2cccnc2)nc2ccccc12 | 2 | 6 | -3 | 14 | -11 | . | .
CC(C(=O)NCCN1C(=O)S/C(=C\c2cccnc2)C1=O)N1C(=O)c2ccccc2C1=O (stereo not given) | 1 | 79* | -14 | 2 | -34 | 64* | 40*
O=C(N/N=C/c1cccc([N+](=O)[O-])c1)c1cnccn1 | 1 | 106* | -2 | -7 | 9 | 43 | 61*
O=C1c2ccccc2S(=O)(=O)c2cc(C(=O)N3CCC(N4CCCC4)CC3)ccc21 | 9 | 101* | -6 | 3 | -13 | 45 | 88*
Cc1ccc(OCCSc2nc3ncnc(N)c3[nH]2)cc1 | 5 | 99* | -10 | 1 | -21 | 22 | -2
Cc1ccc(S(=O)(=O)N2C[C@H]3C(=O)C[C@@H](c4ccccc4C)N(S(=O)(=O)c4ccc(C)cc4)[C@H]3C[C@H]2c2ccccc2)cc1 | 0 | . | . | -8 | . | . | .
CC/C(C)=N\N=C\c1c(O)n(CC)c2cc(C3=NNC(=O)CC3)ccc12 | . | 88* | -13 | . | -7 | 21 | 14
CCN(CC(=O)Nc1ccccc1C(F)(F)F)C(=O)c1ccccc1Sc1ccccc1C#N | 4 | 17 | -24 | 4 | -8 | . | .
CCOC(=O)c1cc2c(=O)n3ccccc3nc2n(CCOC)c1=NC(=O)c1ccncc1 | 15 | 80* | -12 | 6 | -17 | 58* | 52*
O=C(NCc1ccco1)c1cc([N+](=O)[O-])cc([N+](=O)[O-])c1 | 3 | 118* | 2 | 2 | -4 | 55* | 69*
c1ccc(-c2nc3nc4ccccc4nc3n2Cc2ccco2)cc1 | 6 | 107* | -20 | 22 | -13 | 33 | 18*
O=C(NCCO)c1ccc2c(c1)S(=O)(=O)c1ccccc1C2=O | 7 | 108* | -1 | 19 | 3 | 65* | 67*
O=c1cc[nH]c2ccc([N+](=O)[O-])cc12 | 2 | 122* | -13 | -13 | 1 | 51 | 61*
SMILES | TAAR1 ag | OX1R antag-1 | CHO parental Ca | TAAR1 antagonist | OX1R antag-2 | OX1R HTRF confirm | CHO-K1 HTRF cnt
CC1(C(=O)Nc2cccc(OC(F)(F)F)c2)Cc2c(-c3ccc(C(N)=O)cc3)ccnc2O1 (stereo not given) | 24 | . | . | 9 | . | . | .
O=C(NCC1CCCO1)c1ccc2c(c1)S(=O)(=O)c1ccccc1C2=O (stereo not given) | 8 | 81* | -20 | 11 | -14 | 61* | 63*
O=C(c1ccc([N+](=O)[O-])s1)N1CCN(c2ccc(C(F)(F)F)cn2)CC1 | -4 | 99* | 17 | -1 | 6 | 29 | 19*
COC(=O)Cc1nnn2c1[C@@H](C)[C@@H](c1ccccc1Br)O[C@@H](C)C2 | 9 | . | . | -4 | . | . | .
COc1ccc(-c2ccc(/C=C3/C(=N)N4C(C)=CSC4=NC3=O)o2)c([N+](=O)[O-])c1 | 11 | 91* | -10 | 41 | 11 | 58* | 18*
NC(=O)[C@H]1CC2(CC(c3cccc(NC(=O)[C@H]4CCC(=O)N4)c3)=NO2)CN1C(=O)c1cc([N+](=O)[O-])cc([N+](=O)[O-])c1 (stereo not given in full) | 5 | 91* | -5 | 6 | -8 | 36 | 57*
COc1cc(OC)cc(-c2c(-c3cccs3)c3cc(Br)ccc3n2C)c1 | 2 | 3 | -18 | -12 | -16 | . | .
Cc1ccccc1N=C1c2cc([N+](=O)[O-])ccc2-c2ncccc21 | 10 | 160* | -9 | -2 | -9 | 36 | 42*
COc1ccc(CNC(=O)CCC(=O)Nc2ccc(Cl)cc2)cc1 | 2 | 31 | -9 | -13 | -9 | . | .
CC(=O)Nc1cc(=O)c2cccnc2[nH]1 | 2 | . | . | -11 | . | . | .
CC(=O)Nc1ccc(S(=O)(=O)N2CCCC2C(=O)Nc2ccc(F)cc2)cc1 (stereo not given) | 2 | 16 | -5 | -10 | 13 | . | .
Cc1cc(C)c(S(=O)(=O)N(C)CC(=O)N2CCCC2)c(C)c1 | 1 | . | . | -9 | . | . | .
O=[N+]([O-])c1ccc(C2=Nn3cnnc3SC2)cc1 | 0 | 88* | -8 | -27 | -30 | 58* | 93*
CCOc1cc(/C=C2/NC(=O)NC2=O)cc([N+](=O)[O-])c1O | 6 | 80* | 6 | 3 | 4 | 49 | 74*
O=C(Nc1ccc([N+](=O)[O-])cc1)C(=O)Nc1cccc(C(=O)O)c1 | 1 | 79* | -6 | -23 | -6 | 36 | 32*
COc1ccc(CNc2nc(-c3ccccc3)nc3ccccc23)cc1OC | 8 | 85* | -14 | -41 | 12 | 68* | 6
Brc1cc2ccccc2[n+](Cc2ccccc2)c1 | 8 | 102* | -15 | 1 | -3 | 52 | 62*
